Laboratory results from ChEMBL document CHEMBL4689842, “EUbOPEN Chemogenomics Library wave 1” (2021).

Test system: U2OS
Assay: Multiplex assay against U2OS
Type: toxicity, cell-based
Details: human
Method in brief: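 Imaging took place on a CQ1 microscope at 37°C and 5% CO2 once compound had been added to live cells stained at seeding with Hoechst33342, BioTracker Green Microtubule Cytoskeleton Dye, MitoTracker Red and Annexin V Alexa Fluor 680. CellPathfinder machine-learning gating classed cells as Hoechst high-intensity objects or normal cells, classed normal cells as having healthy, pyknosed or fragmented nuclei, and classed pyknosed cells as mitotic or apoptotic. Tubulin, mitochondrial-mass and membrane-permeability phenotypes are per cents of the healthy-nucleus cells.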

[1] = 12 h, 1 µM, compound concentration 1 uM, replicate 1
[2] = 12 h, 1 µM, compound concentration 1 uM, replicate 2
[3] = 12 h, 10 µM, compound concentration 10 uM, replicate 1
[4] = 12 h, 10 µM, compound concentration 10 uM, replicate 2
[5] = 24 h, 1 µM, compound concentration 1 uM, replicate 1
[6] = 24 h, 1 µM, compound concentration 1 uM, replicate 2
[7] = 24 h, 10 µM, compound concentration 10 uM, replicate 1
[8] = 24 h, 10 µM, compound concentration 10 uM, replicate 2
[9] = 48 h, 1 µM, compound concentration 1 uM, replicate 1
[10] = 48 h, 1 µM, compound concentration 1 uM, replicate 2
[11] = 48 h, 10 µM, compound concentration 10 uM, replicate 1
[12] = 48 h, 10 µM, compound concentration 10 uM, replicate 2

Structure (SMILES): Cc1ccc(S(=O)(=O)NC2c3ccccc3Oc3ccccc32)cc1
- Population Apoptotic (%) [1]: 47%
- Population Fragmented Nuclei (%) [1]: 11%
- Population Healthy Nuclei (%) [1]: 77%
- Population Hoechst High Intensity Objects (%) [1]: 5%
- Population Membrane Permeable-Phenotype (%) [1]: 6%
- Population Mitochondria Different-Phenotype (%) [1]: 5%
- Population Mitotic Cells (%) [1]: 52%
- Population Normal (%) [1]: 94%
- Population Pyknosed Nuclei (%) [1]: 10%
- Population Tubulin-Different-Phenotype (%) [1]: 5%
- Total Cell Count [1]: 216
- Population Apoptotic (%) [2]: 0%
- Population Fragmented Nuclei (%) [2]: 10%
- Population Healthy Nuclei (%) [2]: 76%
- Population Hoechst High Intensity Objects (%) [2]: 4%
- Population Membrane Permeable-Phenotype (%) [2]: 0%
- Population Mitochondria Different-Phenotype (%) [2]: 16%
- Population Mitotic Cells (%) [2]: 100%
- Population Normal (%) [2]: 95%
- Population Pyknosed Nuclei (%) [2]: 12%
- Population Tubulin-Different-Phenotype (%) [2]: 2%
- Total Cell Count [2]: 49
- Population Apoptotic (%) [3]: 71%
- Population Fragmented Nuclei (%) [3]: 84%
- Population Healthy Nuclei (%) [3]: 12%
- Population Hoechst High Intensity Objects (%) [3]: 7%
- Population Membrane Permeable-Phenotype (%) [3]: 71%
- Population Mitochondria Different-Phenotype (%) [3]: 28%
- Population Mitotic Cells (%) [3]: 28%
- Population Normal (%) [3]: 92%
- Population Pyknosed Nuclei (%) [3]: 2%
- Population Tubulin-Different-Phenotype (%) [3]: 68%
- Total Cell Count [3]: 507
- Population Apoptotic (%) [4]: 95%
- Population Fragmented Nuclei (%) [4]: 42%
- Population Healthy Nuclei (%) [4]: 34%
- Population Hoechst High Intensity Objects (%) [4]: 6%
- Population Membrane Permeable-Phenotype (%) [4]: 44%
- Population Mitochondria Different-Phenotype (%) [4]: 0%
- Population Mitotic Cells (%) [4]: 4%
- Population Normal (%) [4]: 93%
- Population Pyknosed Nuclei (%) [4]: 23%
- Population Tubulin-Different-Phenotype (%) [4]: 50%
- Total Cell Count [4]: 106
- Population Apoptotic (%) [5]: 59%
- Population Fragmented Nuclei (%) [5]: 57%
- Population Healthy Nuclei (%) [5]: 25%
- Population Hoechst High Intensity Objects (%) [5]: 0%
- Population Membrane Permeable-Phenotype (%) [5]: 11%
- Population Mitochondria Different-Phenotype (%) [5]: 17%
- Population Mitotic Cells (%) [5]: 40%
- Population Normal (%) [5]: 100%
- Population Pyknosed Nuclei (%) [5]: 16%
- Population Tubulin-Different-Phenotype (%) [5]: 5%
- Total Cell Count [5]: 132
- Population Apoptotic (%) [6]: 25%
- Population Fragmented Nuclei (%) [6]: 5%
- Population Healthy Nuclei (%) [6]: 88%
- Population Hoechst High Intensity Objects (%) [6]: 7%
- Population Membrane Permeable-Phenotype (%) [6]: 7%
- Population Mitochondria Different-Phenotype (%) [6]: 15%
- Population Mitotic Cells (%) [6]: 75%
- Population Normal (%) [6]: 92%
- Population Pyknosed Nuclei (%) [6]: 6%
- Population Tubulin-Different-Phenotype (%) [6]: 13%
- Total Cell Count [6]: 65
- Population Apoptotic (%) [7]: 71%
- Population Fragmented Nuclei (%) [7]: 69%
- Population Healthy Nuclei (%) [7]: 27%
- Population Hoechst High Intensity Objects (%) [7]: 6%
- Population Membrane Permeable-Phenotype (%) [7]: 34%
- Population Mitochondria Different-Phenotype (%) [7]: 18%
- Population Mitotic Cells (%) [7]: 28%
- Population Normal (%) [7]: 93%
- Population Pyknosed Nuclei (%) [7]: 2%
- Population Tubulin-Different-Phenotype (%) [7]: 19%
- Total Cell Count [7]: 321
- Population Apoptotic (%) [8]: 100%
- Population Fragmented Nuclei (%) [8]: 10%
- Population Healthy Nuclei (%) [8]: 68%
- Population Hoechst High Intensity Objects (%) [8]: 4%
- Population Membrane Permeable-Phenotype (%) [8]: 20%
- Population Mitochondria Different-Phenotype (%) [8]: 14%
- Population Mitotic Cells (%) [8]: 0%
- Population Normal (%) [8]: 95%
- Population Pyknosed Nuclei (%) [8]: 21%
- Population Tubulin-Different-Phenotype (%) [8]: 43%
- Total Cell Count [8]: 84
- Population Apoptotic (%) [9]: 50%
- Population Fragmented Nuclei (%) [9]: 8%
- Population Healthy Nuclei (%) [9]: 85%
- Population Membrane Permeable-Phenotype (%) [9]: 0%
- Population Mitochondria Different-Phenotype (%) [9]: 7%
- Population Mitotic Cells (%) [9]: 50%
- Population Pyknosed Nuclei (%) [9]: 6%
- Population Tubulin-Different-Phenotype (%) [9]: 3%
- Total Cell Count [9]: 429
- Population Apoptotic (%) [10]: 25%
- Population Fragmented Nuclei (%) [10]: 5%
- Population Healthy Nuclei (%) [10]: 90%
- Population Hoechst High Intensity Objects (%) [10]: 2%
- Population Membrane Permeable-Phenotype (%) [10]: 10%
- Population Mitochondria Different-Phenotype (%) [10]: 18%
- Population Mitotic Cells (%) [10]: 75%
- Population Normal (%) [10]: 97%
- Population Pyknosed Nuclei (%) [10]: 4%
- Population Tubulin-Different-Phenotype (%) [10]: 10%
- Total Cell Count [10]: 93
- Population Apoptotic (%) [11]: 44%
- Population Fragmented Nuclei (%) [11]: 11%
- Population Healthy Nuclei (%) [11]: 82%
- Population Hoechst High Intensity Objects (%) [11]: 3%
- Population Membrane Permeable-Phenotype (%) [11]: 3%
- Population Mitochondria Different-Phenotype (%) [11]: 12%
- Population Mitotic Cells (%) [11]: 55%
- Population Normal (%) [11]: 96%
- Population Pyknosed Nuclei (%) [11]: 6%
- Population Tubulin-Different-Phenotype (%) [11]: 12%
- Total Cell Count [11]: 155
- Population Apoptotic (%) [12]: 75%
- Population Fragmented Nuclei (%) [12]: 7%
- Population Healthy Nuclei (%) [12]: 84%
- Population Hoechst High Intensity Objects (%) [12]: 4%
- Population Membrane Permeable-Phenotype (%) [12]: 17%
- Population Mitochondria Different-Phenotype (%) [12]: 14%
- Population Mitotic Cells (%) [12]: 25%
- Population Normal (%) [12]: 95%
- Population Pyknosed Nuclei (%) [12]: 7%
- Population Tubulin-Different-Phenotype (%) [12]: 37%
- Total Cell Count [12]: 109
